Laboratory results published in paper PMC8204304 (ACS Infectious Diseases, 2021).
Like-named read-outs stand apart in the source and are kept apart here.

Assays:
Pf parasites = test: Minimum inoculum resistance; format: cell-based, Plasmodium falciparum
How it was run: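 Pf cultures were selected at constant pressure of 3 × IC50 in two groups. The lower-inoculum group used 24 wells. The higher group started at 2 × 10^7 parasites in triplicate, covering 2 × 10^7 to 6 × 10^7. Wells were monitored for day of recrudescence. MIR = total inoculum divided by the number of recrudescent wells. A DHODH inhibitor served as positive control. Resistant clones were whole-genome sequenced.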

Dd2 [1] = test: 72 h [3H]hypoxanthine incorporation assay, Dd2; format: cell-based; conditions: Plasmodium falciparum
TM90C2b = test: 72 h [3H]hypoxanthine incorporation assay, TM90C2b; format: cell-based; conditions: Plasmodium falciparum
How it was run: (§1)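 Asexual Pf strains were tested in a modified [3H]-hypoxanthine incorporation assay. Drug-resistant laboratory strains were compared with the drug-sensitive NF54 strain. IC50s came from linear interpolation.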

NF54 = test: 72 h [3H]hypoxanthine incorporation assay, NF54; format: cell-based; conditions: Plasmodium falciparum
How it was run: as §1

Cam3.I = test: 72 h [3H]hypoxanthine incorporation assay, Cam3.I; format: cell-based; conditions: Plasmodium falciparum
How it was run: as §1

7G8 = test: 72 h [3H]hypoxanthine incorporation assay, 7G8; format: cell-based; conditions: Plasmodium falciparum
How it was run: as §1

K1 = test: 72 h [3H]hypoxanthine incorporation assay, K1; format: cell-based; conditions: Plasmodium falciparum
How it was run: as §1

Dd2 [2] = conditions: read-out: Dd2 IC50; cited from earlier work

IC50 (Dd2 [1]) | IC50 (TM90C2b) | IC50 (NF54) | IC50 (Cam3.I) | IC50 (7G8) | IC50 (K1) | SMILES | minimum inoculum resistance (MIR) (Pf parasites; selection pressure 3 × IC50, parasites) | day of recrudescence (Pf parasites; starting inoculum 2 × 10^5 parasites, 24 replicates) | day of recrudescence (Pf parasites; starting inoculum 2 × 10^7 parasites, triplicate) | IC50 (Dd2 [2])
 |  |  |  |  |  | Cc1cc(Nc2ccc(S(F)(F)(F)(F)F)cc2)n2nc(C(C)(F)F)nc2n1 [DSM265] | 2 × 10^7 | never recrudesced | 25 days | 
0.006 µM | 0.005 µM | 0.004 µM | 0.011 µM | 0.002 µM | 0.002 µM | C[C@H]1[C@H](OC(=O)CCC(=O)O)O[C@@H]2O[C@@]3(C)CC[C@H]4[C@H](C)CC[C@@H]1[C@@]24OO3 [artesunate] |  |  |  | 
 |  |  |  |  |  | O=C(NC1Cc2ccccc2C1)c1nccnc1NC(=O)N1CCCCC1 [N-(2,3-dihydro-1H-inden-2-yl)-3-(piperidine-1-carboxamido)pyrazine-2-carboxamide] |  |  |  | 0.063 µM
0.157 µM | 0.135 µM | 0.008 µM | 0.18 µM | 0.079 µM | 0.202 µM | CCN(CC)CCCC(C)Nc1ccnc2cc(Cl)ccc12 (stereo not shown) [chloroquine] |  |  |  | 
